Experimental findings from ChEMBL document CHEMBL1151417, “Cytotoxic triterpenoid glycosides from the roots of Gordonia chrysandra” (J Nat Prod, 2009) are described below.

Common to all, as to format: functional, cell-based
In assay [1] the test system is HCT-8. The experiment in a line: Cytotoxicity against human HCT8 cells after 96 hrs by MTT assay. The following applies: HCT-8, 96 h. In outline:
(§1)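 Cells kept in RPMI 1640 with 10% FBS, L-glutamine, penicillin/streptomycin at 37 °C, 5% CO2. 1.5 × 10³ cells/well seeded; after 24 h compounds added in DMSO at five final concentrations (0.01-10 […]), triplicate wells, 96 h exposure. MTT (0.5 mg/mL) 4 h at 37 °C, formazan dissolved in DMSO, A570 read. IC50 = 50% OD reduction vs control from dose-response curve.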

Assay [2] concerns A549. Description: Cytotoxicity against human A549 cells after 96 hrs by MTT assay. As to conditions: A549, 96 h. In outline: as §1
The subject of assay [3] is A2780. Description: Cytotoxicity against human A2780 cells after 96 hrs by MTT assay. The following applies: A2780, 96 h. In outline:
as §1

Assay [4] deals with Bel-7402. The experiment in a line: Cytotoxicity against human Bel7402 cells after 96 hrs by MTT assay. The following applies: Bel-7402, 96 h. The method in brief: as §1
Assay [5] has as its system BGC-823. Description: Cytotoxicity against human BGC823 cells after 96 hrs by MTT assay. As to conditions: BGC-823, 96 h. The method in brief:
as §1

For `C/C=C(/C)C(=O)O[C@H]1[C@H](OC(=O)/C(C)=C\C)[C@]2(CO)[C@H](OC(C)=O)C[C@]3(C)C(=CC[C@@H]4[C@@]5(C)CC[C@H](O[C@@H]6O[C@H](C(=O)O)[C@@H](O)[C@H](O[C@@H]7OC[C@H](O)[C@H](O)[C@H]7O)[C@H]6O)C(C)(C)[C@@H]5CC[C@]43C)[C@@H]2CC1(C)C` [GORDONOSIDE D], the IC50 in assay [1], in assay [2], in assay [3], in assay [4] and in assay [5] was > 10 µM each time.
For the compound `C/C=C(/C)C(=O)O[C@H]1[C@H](OC(=O)/C(C)=C\C)[C@]2(CO)[C@H](O)[C@H](O)[C@]3(C)C(=CC[C@@H]4[C@@]5(C)CC[C@H](O[C@@H]6O[C@H](C(=O)O)[C@@H](O)[C@H](O[C@@H]7OC[C@H](O)[C@H](O)[C@H]7O)[C@H]6O)[C@@](C)(C(=O)OC)[C@@H]5CC[C@]43C)[C@@H]2CC1(C)C` [GORDONOSIDE G], the IC50 in assay [1], in assay [2], in assay [3], in assay [4] and in assay [5] was > 10 µM in each case.
As for `C/C=C(/C)C(=O)O[C@H]1[C@H](OC(=O)/C(C)=C\C)[C@]2(CO)[C@H](O)C[C@]3(C)C(=CC[C@@H]4[C@@]5(C)CC[C@H](O[C@@H]6O[C@H](C(=O)O)[C@@H](O)[C@H](O[C@@H]7OC[C@H](O)[C@H](O)[C@H]7O)[C@H]6O)[C@@](C)(C(=O)OC)[C@@H]5CC[C@]43C)[C@@H]2CC1(C)C` [GORDONOSIDE F], the concentration for half-maximal inhibition (IC50) in assay [1] is > 10 µM; in assay [2], > 10 µM; in assay [3] it was 2 µM; in assay [4], 1.3 µM; in assay [5] it was > 10 µM.
For the compound `C/C=C(/C)C(=O)O[C@H]1[C@H](OC(=O)/C(C)=C\C)[C@]2(CO)[C@H](O)C[C@]3(C)C(=CC[C@@H]4[C@@]5(C)CC[C@H](O[C@@H]6O[C@H](C(=O)O)[C@@H](O)[C@H](O[C@@H]7OC[C@H](O)[C@H](O)[C@H]7O)[C@H]6O)[C@@](C)(CO)[C@@H]5CC[C@]43C)[C@@H]2CC1(C)C` [GORDONOSIDE A], the IC50 in assay [1] was > 10 µM; in assay [2], > 10 µM; in assay [3], 5.5 µM; in assay [4], 4.7 µM; in assay [5] it was > 10 µM.
Turning to `CC(=O)O[C@H]1C(=O)[C@@]2(C)[C@H]([C@H](OC(=O)c3ccccc3)[C@]3(O)C[C@H](OC(=O)[C@H](O)[C@@H](NC(=O)c4ccccc4)c4ccccc4)C(C)=C1C3(C)C)[C@]1(OC(C)=O)CO[C@@H]1C[C@@H]2O` [PACLITAXEL], the IC50 in assay [1] was 3.6 µM; in assay [2], 0.001 µM; in assay [3] it was 0.9 µM; in assay [4], 6.3 µM; in assay [5], 0.04 µM.
For `C/C=C(/C)C(=O)O[C@H]1[C@H](OC(=O)/C(C)=C\C)[C@]2(CO)[C@H](O)C[C@]3(C)C(=CC[C@@H]4[C@@]5(C)CC[C@H](O[C@@H]6O[C@H](C(=O)O)[C@@H](O)[C@H](O[C@@H]7OC[C@H](O)[C@H](O)[C@H]7O)[C@H]6O)[C@@](C)(C=O)[C@@H]5CC[C@]43C)[C@@H]2CC1(C)C` [GORDONOSIDE E], in that order: 2.7 µM, > 10 µM, 2 µM, 1.1 µM and > 10 µM.
The like results for `C/C=C(/C)C(=O)O[C@H]1[C@H](OC(=O)/C(C)=C\C)[C@]2(CO)[C@H](O)C[C@]3(C)C(=CC[C@@H]4[C@@]5(C)CC[C@H](O[C@@H]6O[C@H](C(=O)O)[C@@H](O)[C@H](O[C@@H]7OC[C@H](O)[C@H](O)[C@H]7O)[C@H]6O)C(C)(C)[C@@H]5CC[C@]43C)[C@@H]2CC1(C)C` [GORDONOSIDE C] were, in that order, 1.2 µM, 1.8 µM, 0.4 µM, 0.7 µM and 2.5 µM.
The like results for `C/C=C(/C)C(=O)O[C@H]1[C@H](OC(=O)/C(C)=C\C)[C@]2(CO)[C@H](OC(C)=O)C[C@]3(C)C(=CC[C@@H]4[C@@]5(C)CC[C@H](O[C@@H]6O[C@H](C(=O)O)[C@@H](O)[C@H](O[C@@H]7OC[C@H](O)[C@H](O)[C@H]7O)[C@H]6O)[C@@](C)(CO)[C@@H]5CC[C@]43C)[C@@H]2CC1(C)C` [GORDONOSIDE B] were, in that order, > 10 µM, > 10 µM, > 10 µM, > 10 µM and > 10 µM.
